ChEMBL document CHEMBL1671645, “Pharmacokinetics and absorption of posaconazole oral suspension under various gastric conditions in healthy volunteers” (Antimicrob Agents Chemother, 2009)

Tests used:
[1] = AUC in fasted healthy human at 400 mg administered as single dose suspension coadministered with acidic carbonated beverage; type: ADME, organism-based; settings: plasma
Procedure, shortened: (§1)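 This was a four-way crossover in 12 healthy subjects with 7–10 day washouts. Each took one fasting 400 mg oral suspension dose, with 12 oz ginger ale and/or esomeprazole 40 mg once each morning on days −2 to 1, with dosing on day 1. Plasma was sampled 0–168 h and measured by LC-MS/MS (LLOQ 5.00 ng/ml). Analysis was noncompartmental, with CL/F = dose/AUC_I and V/F = (CL/F)/K.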

[2] = AUC in fasted healthy human at 400 mg administered as single dose suspension coadministered with acidic carbonated beverage and proton pump inhibitor; type: ADME, organism-based; settings: plasma; procedure, shortened: as §1
[3] = system: Homo sapiens; assay: AUC in healthy human at 400 mg BID, po administered as suspension for 7 days coadministered with nutritional supplement; type: ADME, organism-based, Plasma; settings: in vivo, 168 h
Procedure, shortened: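 Twelve healthy subjects took oral suspension for 7 days as 400 mg BID or 200 mg QID, either fasting or with a Boost-type nutritional supplement, in a crossover with 14–21 day washouts. Nonfat snacks of 800 cal/day or less were allowed. Plasma was sampled 0–168 h after the day-7 morning dose only and analysed by LC-MS/MS. AUC is AUC_τ, normalized to dose.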

[4] = Tmax in fasted healthy human at 400 mg administered as single dose suspension after 20 mins after consumption of high fat meal; type: ADME, organism-based; settings: in vivo
Procedure, shortened: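 Single oral suspension dose in healthy volunteers while fasting, 5 min before, midway through (about 10 min into a 20-min meal), or 20 min after a high-fat meal (approx 50 g fat); four-way crossover, 7–10-day washout. Plasma 0–168 h by LC-MS/MS (LLOQ 5.00 ng/ml). t1/2 = ln(2)/K; Tmax median.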

[5] = Tmax in healthy human at 400 mg administered as single dose suspension coadministered with nutritional supplement and 10 mg metoclopramide; type: ADME, organism-based; settings: in vivo
Procedure, shortened: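 Single oral suspension dose with nutritional supplement, alone or with metoclopramide 10 mg orally three times daily on the day before and the day of dosing; three-way crossover, 7–10-day washout. EDTA plasma predose to 168 h, LC-MS/MS (LLOQ 5.00 ng/ml). t1/2 = ln(2)/K from terminal slope; Tmax median.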

[6] = Apparent total body clearance in fasted healthy human at 400 mg administered as single dose suspension after 20 mins after consumption of high fat meal; type: ADME, organism-based; settings: in vivo
Procedure, shortened: (§2)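 In a crossover of 12 healthy subjects, each took a single 400 mg oral suspension dose 5 min before, midway through (about 10 min into a 20-min meal), or 20 min after a high-fat meal of about 50 g fat. Plasma was drawn 0–168 h and measured by LC-MS/MS. Parameters are noncompartmental, with AUC to the last measurable time.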

[7] = Apparent total body clearance in healthy human at 400 mg administered as single dose suspension coadministered with nutritional supplement and 4 mg loperamide as two 2 mg tablets; type: ADME, organism-based; settings: in vivo, po
Procedure, shortened: (§3)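 A three-way crossover in 13 healthy subjects gave one 400 mg oral suspension dose with a nutritional supplement, either alone, with metoclopramide 10 mg orally three times daily on the day before and the day of dosing, or with a single 4 mg dose of loperamide. Plasma was taken 0–168 h for LC-MS/MS. Analysis was noncompartmental.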

[8] = Half life in fasted healthy human at 400 mg administered as single dose suspension coadministered with acidic carbonated beverage; type: ADME, organism-based; settings: in vivo
Procedure, shortened: (§4)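 Single oral suspension dose in fasting healthy volunteers, alone, with 12 oz ginger ale, after esomeprazole 40 mg once each morning days −2 to 1, or both; four-way crossover, 7–10-day washout. EDTA plasma 0–168 h. LC-MS/MS (LLOQ 5.00 ng/ml). t1/2 = ln(2)/K from terminal log-linear regression; Tmax median.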

[9] = Half life in fasted healthy human at 400 mg administered as single dose suspension coadministered with proton pump inhibitor; type: ADME, organism-based; settings: in vivo; procedure, shortened: as §4
[10] = Half life in fasted healthy human at 400 mg BID, po administered as suspension for 7 days; type: ADME, organism-based; settings: in vivo
Procedure, shortened: (§5)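 Healthy volunteers given oral suspension (40 mg/ml) for 7 days, fasted or with nutritional supplement (Boost); four-way crossover, 14–21-day washout, nonfat snacks ≤800 cal/day allowed. On day 7 only the morning dose was given; plasma sampled predose to 168 h after it. LC-MS/MS (LLOQ 5.00 ng/ml). t1/2 = ln(2)/K from log-linear terminal slope; Tmax as median.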

[11] = Half life in healthy human at 200 mg QID, po administered as suspension for 7 days coadministered with nutritional supplement; type: ADME, organism-based; settings: in vivo; procedure, shortened: as §5
[12] = Apparent volume of distribution in fasted healthy human at 400 mg administered as single dose suspension; type: ADME, organism-based; settings: in vivo, read-out: Vc/F
[13] = Apparent volume of distribution in fasted healthy human at 400 mg administered as single dose suspension coadministered with proton pump inhibitor; type: ADME, organism-based; settings: in vivo, read-out: Vc/F; procedure, shortened: as §1
[14] = Apparent volume of distribution in fasted healthy human at 400 mg administered as single dose suspension coadministered with acidic carbonated beverage and proton pump inhibitor; type: ADME, organism-based; settings: in vivo, read-out: Vc/F; procedure, shortened: as §1
[15] = Apparent volume of distribution in healthy human at 400 mg administered as single dose suspension coadministered with nutritional supplement and 10 mg metoclopramide; type: ADME, organism-based; settings: in vivo, po, read-out: Vc/F; procedure, shortened: as §3
[16] = system: Homo sapiens; assay: Toxicity in healthy human assessed as adverse events at 400 mg administered as single dose suspension after 20 mins after consumption of high fat meal; type: organism-based; settings: in vivo
Procedure, shortened: (§6)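 Healthy volunteers monitored for adverse events, vital signs, clinical laboratory values and 12-lead ECG. Adverse events tabulated by body system or organ class and severity and summarized by treatment across the crossover regimens.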

[17] = system: Homo sapiens; assay: Toxicity in healthy human assessed as adverse events at 400 mg administered as single dose suspension coadministered with nutritional supplement; type: organism-based; settings: in vivo; procedure, shortened: as §6
[18] = system: Homo sapiens; assay: Toxicity in healthy human assessed as adverse events at 400 mg administered as single dose suspension coadministered with nutritional supplement and 4 mg loperamide as two 2 mg tablets; type: organism-based; settings: in vivo; procedure, shortened: as §6
[19] = system: Homo sapiens; assay: Toxicity in healthy human assessed as dizziness at 400 mg BID, po administered as suspension for 7 days coadministered with nutritional supplement; type: organism-based; settings: in vivo, 168 h
Procedure, shortened: (§7)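 Healthy volunteers (n = 12) took oral posaconazole suspension (40 mg/ml) for 7 days in a four-way randomized crossover with a 14- to 21-day washout. Subjects stayed fasted throughout, with nonfat snacks up to 800 cal/day allowed. Where given, Boost was taken with each dose. Safety covered adverse events, vital signs, clinical labs and 12-lead ECG, with AEs tabulated by body system and severity per treatment.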

[20] = system: Homo sapiens; assay: Toxicity in healthy human assessed as dizziness at 200 mg QID, po administered as suspension for 7 days; type: organism-based; settings: in vivo, 168 h; procedure, shortened: as §6
[21] = system: Homo sapiens; assay: Toxicity in healthy human assessed as headache at 400 mg BID, po administered as suspension for 7 days coadministered with nutritional supplement; type: organism-based; settings: in vivo, 168 h; procedure, shortened: as §7
[22] = system: Homo sapiens; assay: Toxicity in healthy human assessed as fatigue at 400 mg administered as single dose suspension coadministered with nutritional supplement; type: organism-based; settings: in vivo
Procedure, shortened: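 Three-way randomized crossover in 13 healthy volunteers with a 7- to 10-day washout. Each period was one 400-mg oral posaconazole suspension dose with a nutritional supplement. Metoclopramide 10 mg was given orally three times daily on the day before and the day of dosing; loperamide was a single 4 mg. Safety was assessed from adverse events, tabulated by body system and severity per treatment.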

[23] = Cmax in fasted healthy human plasma at 400 mg administered as single dose suspension; type: ADME, organism-based; design: dose 400 mg
[24] = Cmax in fasted healthy human plasma at 400 mg administered as single dose suspension after 20 mins after consumption of high fat meal; type: ADME, organism-based; design: dose 400 mg; procedure, shortened: as §2

SMILES: CC[C@@H]([C@H](C)O)n1ncn(-c2ccc(N3CCN(c4ccc(OC[C@@H]5CO[C@@](Cn6cncn6)(c6ccc(F)cc6F)C5)cc4)CC3)cc2)c1=O [POSACONAZOLE]
- AUC [1]: 9610 ng·h/mL
- AUC [2]: 4180 ng·h/mL
- AUC [3]: 80600 ng·h/mL
- Tmax [4]: 6 h
- Tmax [5]: 5 h
- CL/F [6]: 395 mL/min
- CL/F [7]: 743 mL/min
- half-life [8]: 25.2 h
- half-life [9]: 25.7 h
- half-life [10]: 25.7 h
- half-life [11]: 27.8 h
- Vd/F [12]: 3330 L
- Vd/F [13]: 4350 L
- Vd/F [14]: 3920 L
- Vd/F [15]: 2280 L
- Activity [16]: 25%
- Activity [17]: 38%
- Activity [18]: 38%
- Activity [19]: 33%
- Activity [20]: 33%
- Activity [21]: 25%
- Activity [22]: 15%
- Cmax [23]: 151 ng/mL
- Cmax [24]: 544 ng/mL
